Results on five compounds are retold here after ChEMBL document CHEMBL1141642, “Rate enhancement of the oxidative folding of lysozyme by the use of aromatic thiol containing redox buffers” (Bioorg Med Chem, 2008).

Molecules are shown by their SMILES.

As a reminder, the pKa is the negative logarithm of the acid dissociation constant.

For series [1], the species on record is Gallus gallus. Nature of the series: Effect on reduced chicken lysozyme folding activity assessed as maximal activity at 8 mM at pH 6. Details: scale not given: the % may be the effect or the level left. An outline of the steps: (§1)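 Denatured reduced lysozyme (DTE-reduced in 6 M GdnHCl, desalted) diluted 100-fold to 7 µM (0.1 mg/mL) into deoxygenated 0.1 M Bis–Tris pH 6.0, 1 mM EDTA, 0.5 M GdnHCl, 0.2 mM GSSG plus aromatic thiol, 25 °C. Aliquots assayed over time by lysis of M. lysodeikticus (450 nm light scattering, 2 min slope). Curves fit to y=A(1−e^−kt), A = maximal %activity; at least four assays on separate days, standard deviation.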

The species entered for series [2] is Gallus gallus. The series can be described thus: Effect on reduced chicken lysozyme folding activity assessed as maximal activity at 8 mM at pH 7. Further details: scale not given: the % may be the effect or the level left. The method in brief: (§2)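 Denatured reduced lysozyme diluted 100-fold to 7 µM into deoxygenated 0.1 M Bis–Tris propane pH 7.0, 1 mM EDTA, 0.5 M GdnHCl, 0.2 mM GSSG plus aromatic thiol, 25 °C. Timed aliquots assayed for lytic activity on M. lysodeikticus (decrease in 450 nm scattering over 2 min). Fit to y=A(1−e^−kt), A = maximal %activity; at least seven independent assays on separate days.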

The nature of series [3]: Dissociation constant, pKa of the compound. Type of series: physicochemical.
For series [4], the species on record is Gallus gallus. Nature of the series: Effect on reduced chicken lysozyme folding activity assessed as maximal activity at 15 mM at pH 6. Further details: scale not given: the % may be the effect or the level left. The method in brief:
as §1

For series [5], the species on record is Gallus gallus. Nature of the series: Effect on reduced chicken lysozyme folding activity assessed as maximal activity at 20 mM at pH 7. Further details: scale not given: the % may be the effect or the level left. An outline of the steps: as §2
Series [6] is filed under the species Gallus gallus. The series can be described thus: Effect on reduced chicken lysozyme folding activity assessed as maximal activity at 20 mM at pH 6. Further details: scale not given: the % may be the effect or the level left. An outline of the steps: as §1
The species entered for series [7] is Gallus gallus. The series can be described thus: Effect on reduced chicken lysozyme folding activity assessed as maximal activity at 15 mM at pH 7. Details: scale not given: the % may be the effect or the level left. An outline of the steps: as §2

Regarding `O=C(O)c1ccc(S)cc1`, the Activity in the series listed under Gallus gallus [1] was 60%; in the series filed under Gallus gallus [2] it was 70%. The pKa in series [3] was 5.95.

As for `O=C(O)Cc1ccc(S)cc1`, the Activity in the series listed under Gallus gallus [1] was found to be 16%; in the series listed under Gallus gallus [2], 45%.

Take `O=S(=O)(O)c1ccc(S)cc1`: the Activity in the series filed under Gallus gallus [4] came out at 50%; in the series listed under Gallus gallus [5] it was 62%. The pKa in series [3] turned out to be 5.7.

Turning to `C[N+](C)(C)Cc1ccc(S)cc1`, the Activity in the series filed under Gallus gallus [5] stood at 72%; in the series listed under Gallus gallus [6], 85%. Moreover, in series [3], the pKa was determined as 5.5.

In the case of `O=P(O)(O)Cc1ccc(S)cc1`, the Activity in the series listed under Gallus gallus [1] and in the series filed under Gallus gallus [7] was 67% in each case. In addition, in series [3], the pKa turned out to be 6.6.
